In general, IC50 refers to the point on the concentration scale where inhibition reaches its midpoint.

Data on 21 compounds can be found in ChEMBL document CHEMBL1681772 (Bioorg Med Chem, 2011).

The target in the assay is T1, Prostaglandin G/H synthase 1 (Ovis aries, UniProt P05979).
T1 sequence (P05979 whole entry): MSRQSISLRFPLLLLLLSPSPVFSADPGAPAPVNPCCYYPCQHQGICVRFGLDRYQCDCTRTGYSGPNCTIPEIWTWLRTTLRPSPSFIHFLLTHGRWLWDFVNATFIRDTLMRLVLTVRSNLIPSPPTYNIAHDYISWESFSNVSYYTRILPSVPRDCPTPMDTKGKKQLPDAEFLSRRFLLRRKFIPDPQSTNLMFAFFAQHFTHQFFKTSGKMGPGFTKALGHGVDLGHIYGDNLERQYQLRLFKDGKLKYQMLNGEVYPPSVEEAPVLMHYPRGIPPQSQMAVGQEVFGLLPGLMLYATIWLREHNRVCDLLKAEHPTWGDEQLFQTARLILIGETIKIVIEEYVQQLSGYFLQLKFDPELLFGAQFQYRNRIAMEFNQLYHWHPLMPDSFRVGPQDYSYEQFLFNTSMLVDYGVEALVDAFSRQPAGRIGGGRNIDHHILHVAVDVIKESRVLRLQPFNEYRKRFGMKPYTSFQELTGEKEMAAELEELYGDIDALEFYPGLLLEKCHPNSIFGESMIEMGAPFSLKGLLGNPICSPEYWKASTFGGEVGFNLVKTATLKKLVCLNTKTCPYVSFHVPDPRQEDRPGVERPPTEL
As to the kind of experiment: Inhibition of ovine COX1 assessed as PGF2alpha level by EIA. A digest of the protocol:
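Ovine COX-1 with heme in 0.1 M Tris-HCl pH 8.0 (5 mM EDTA, 2 mM phenol); compound at […] (final), 2 min preincubation at 37 °C. Started with arachidonic acid (100 µM), stopped after 2 min with 1 M HCl. PGH2 reduced to PGF2α by stannous chloride and quantified by EIA (18 h, room temperature; Ellman's reagent, 410 nm). IC50 from percent inhibition, mean of two determinations.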

`COC1(c2cccc(CS(=O)(=O)Nc3ccccc3OCc3ccccc3)c2)CCOCC1`: the IC50 came to 14.8 µM.
Consider `COC1(c2cccc(CS(=O)(=O)Nc3ccc(Cl)cc3OCc3ccccc3)c2)CCOCC1`, for which the IC50 is 24.4 µM.
The figure for `COC1(c2cccc(CS(=O)(=O)Nc3cc(Cl)ccc3OCc3ccccc3)c2)CCOCC1` is 15.6 µM.
Regarding `COC1(c2cccc(CS(=O)(=O)Nc3cc(C)ccc3OCc3ccccc3)c2)CCOCC1`, the IC50 was 16.5 µM.
The figure for `COC1(c2cccc(CS(=O)(=O)Nc3ccc([N+](=O)[O-])cc3OCc3ccccc3)c2)CCOCC1` is 7.9 µM; for `CCOC(=O)c1ccc(OCc2ccccc2)c(NS(=O)(=O)Cc2cccc(C3(OC)CCOCC3)c2)c1` it is 11.6 µM.
The figure for `COC1(c2cccc(CN(c3ccccc3OCc3ccccc3)S(C)(=O)=O)c2)CCOCC1` is over 100 µM; for `COC1(c2cccc(CN(c3ccc(Cl)cc3OCc3ccccc3)S(C)(=O)=O)c2)CCOCC1` it is over 100 µM; for `COC1(c2cccc(CN(c3cc(Cl)ccc3OCc3ccccc3)S(C)(=O)=O)c2)CCOCC1` it is over 100 µM.
For the compound `COC1(c2cccc(CN(c3cc(C)ccc3OCc3ccccc3)S(C)(=O)=O)c2)CCOCC1`, the IC50 was over 100 µM.
The figure for `COC1(c2cccc(CN(c3ccc([N+](=O)[O-])cc3OCc3ccccc3)S(C)(=O)=O)c2)CCOCC1` is 13.5 µM.
Regarding `COC1(c2cccc(CNc3ccccc3OCc3ccccc3)c2)CCOCC1`, the IC50 is over 100 µM.
To `COC1(c2cccc(CNc3ccc(Cl)cc3OCc3ccccc3)c2)CCOCC1` belongs 34.6 µM.
For `COC1(c2cccc(CNc3cc(Cl)ccc3OCc3ccccc3)c2)CCOCC1`, the IC50 was over 100 µM.
As to `COC1(c2cccc(CNc3cc(C)ccc3OCc3ccccc3)c2)CCOCC1`, the concentration for half-maximal inhibition (IC50) is over 100 µM.
With `COC1(c2cccc(CNc3ccc([N+](=O)[O-])cc3OCc3ccccc3)c2)CCOCC1`, the IC50 worked out at 88.8 µM.
To `COC1(c2cccc(COc3ccccc3OCc3ccccc3)c2)CCOCC1` belongs over 100 µM; to `COC1(c2cccc(COc3ccc(Cl)cc3OCc3ccccc3)c2)CCOCC1`, over 100 µM.
Consider `COC1(c2cccc(COc3ccc(Br)cc3OCc3ccccc3)c2)CCOCC1`, for which the IC50 is over 100 µM.
The figure for `CCOC(=O)c1ccc(OCc2cccc(C3(OC)CCOCC3)c2)c(OCc2ccccc2)c1` is 44.2 µM; for `CS(=O)(=O)Nc1ccc([N+](=O)[O-])cc1Oc1ccccc1` [NIMESULIDE] it is 6.2 µM.
